Test results from ChEMBL document CHEMBL1125823, “2-Phenylindole-linked [2-(aminoalkyl)pyridine]dichloroplatinum(II): complexes with a selective action on estrogen receptor positive mammary tumors” (1991).

Columns and labels:
[1] = molecular target: T1, Estrogen receptor (Mus musculus) (UniProt O08537+P19785); assay: Uterotrophic effect in mice as relative uterine weight(mg) at 15 ug (control = 14.5+/-2.1); type: functional, tissue-based
Summary of the method: (§1)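 Immature mice dosed sc per animal on three consecutive days; vehicle controls. Killed and weighed 24 h after last injection; uteri fixed in Bouin solution 2 h, washed with alcoholic LiCl, dried at 100 °C for 24 h. Relative uterus weight = uterine dry weight (mg)/body weight (g) × 100; mean of 6-10 animals ± SD.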

[2] = test system: MCF7; assay: Effect on [3H]thymidine incorporation into estrogen receptor positive MCF-7 human breast cancer cells at 5x10E-6M (control = 48.6+/-3.6); type: functional
Summary of the method: (§2)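 MCF-7 cells in improved MEM with glutamine, gentamycin and 5% newborn calf serum, switched to charcoal-treated serum two weeks ahead; phenol red present; 37 °C, 5% CO2. About 2×10^4 cells plated per well; compound in 0.1% DMF added 2 days later, renewed on day 4; labelled 3 days later with 1 μCi [3H]thymidine per well for 2 h; cpm/dish, mean of six dishes ± SD.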

[3] = test system: MCF7; assay: Effect on Estrogen receptor positive MCF-7 human breast cancer cell proliferation at 5x10E-6M (control = 62.7+/-8.8); type: functional
Summary of the method: (§3)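 MCF-7 cells were kept in MEM with 5% charcoal-treated newborn calf serum and phenol red for 2 weeks, then about 2×10^4 cells were plated per well. Compounds in 0.1% DMF were added 2 days later and renewed on day 4; DMF alone served as control. Coulter cell counts were taken on day 5; mean of six dishes ± SD; % T/C.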

[4] = test system: MCF7; assay: Effect on Estrogen receptor positive MCF-7 human breast cancer cell proliferation at 1x10E-6M; type: functional; summary of the method: as §3
[5] = molecular target: T1, Estrogen receptor (Mus musculus); assay: Percent inhibition of estrone stimulated uterotrophic effect in mice at 15 ug; type: functional
Summary of the method: (§4)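 Immature mice given test compound per animal sc on three consecutive days together with 0.4 μg estrone/animal/day. Killed 24 h after last injection; uteri fixed in Bouin, dried 100 °C 24 h and weighed. Inhibition = 100 − [(W_S,T − W_V)/(W_S − W_V) × 100] using relative uterus weights; 6-10 animals; Wilcoxon-Mann-Whitney U test.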

[6] = test system: MCF7; assay: Effect on Estrogen receptor positive MCF-7 human breast cancer cell proliferation at 1x10E-6M (control = 62.7+/-8.8); type: functional; summary of the method: as §3
[7] = molecular target: T1, Estrogen receptor (Mus musculus); assay: Uterotrophic effect in mice as relative uterine weight(mg) at 150 ug (control = 14.5+/-2.1); type: functional, tissue-based; summary of the method: as §1
[8] = test system: MCF7; assay: Effect on [3H]thymidine incorporation into estrogen receptor positive MCF-7 human breast cancer cells at 1x10E-6M; type: functional
Summary of the method: (§5)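 MCF-7 cells were grown in MEM with charcoal-treated 5% newborn calf serum and phenol red, then treated with compounds in 0.1% DMF (renewed on day 4) alongside DMF controls. They were labeled 3 days later with 1 µCi [³H]thymidine per well for 2 h, and incorporated radioactivity per dish was measured; mean of six dishes ± SD; % T/C.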

[9] = test system: MCF7; assay: Effect on [3H]thymidine incorporation into estrogen receptor positive MCF-7 human breast cancer cells at 5x10E-7M
[10] = test system: MCF7; assay: Effect on Estrogen receptor positive MCF-7 human breast cancer cell proliferation at 5x10E-7M (control = 62.7+/-8.8); type: functional; summary of the method: as §3
[11] = test system: MCF7; assay: Effect on [3H]thymidine incorporation into estrogen receptor positive MCF-7 human breast cancer cells at 1x10E-6M (control = 48.6+/-3.6); type: functional; summary of the method: as §5
[12] = test system: MCF7; assay: Effect on Estrogen receptor positive MCF-7 human breast cancer cell proliferation at 5x10E-7M; type: functional; summary of the method: as §3
[13] = molecular target: T1, Estrogen receptor (Mus musculus); assay: Percent inhibition of estrone stimulated uterotrophic effect in mice at 150 ug; type: functional; summary of the method: as §4
[14] = test system: MCF7; assay: Effect on [3H]thymidine incorporation into estrogen receptor positive MCF-7 human breast cancer cells at 5x10E-7M (control=48.6+/-3.6); type: functional; summary of the method: as §2
[15] = molecular target: T1, Estrogen receptor (Mus musculus); assay: Anti-uterotrophic effect in mice as relative uterine weight(mg) at 150 ug; type: functional
Summary of the method: (§6)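 Immature mice received the compound sc per animal on three consecutive days, alone or with 0.4 µg estrone per animal per day. Uteri were taken 24 h after the last injection, Bouin-fixed, dried at 100 °C for 24 h and weighed. Relative uterus weight = dry weight (mg)/body weight (g) × 100; mean of 6-10 animals ± SD; Mann-Whitney U test.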

[16] = test system: MCF7; assay: Effect on Estrogen receptor positive MCF-7 human breast cancer cell proliferation at 5x10E-6M; type: functional; summary of the method: as §3
[17] = molecular target: T1, Estrogen receptor (Mus musculus); assay: Anti-uterotrophic effect in hormone-dependent transplant MXT bearing mice as relative uterine weight in treated and control mice at 12.2 mg (control=100+/-24); type: functional
[18] = molecular target: T1, Estrogen receptor (Mus musculus); assay: Anti-uterotrophic effect in mice as relative uterine weight(mg) at 15 ug; type: functional; summary of the method: as §6
[19] = species on record: Mus musculus; assay: Relative tumor weight in treated compared to control mice bearing hormone-dependent transplanted MXT mammary tumors at 12.2 mg
[20] = test system: MCF7; assay: Effect on [3H]thymidine incorporation into estrogen receptor positive MCF-7 human breast cancer cells at 5x10E-6M; type: functional; summary of the method: as §2
[21] = species on record: Mus musculus; assay: Anti-tumor activity in hormone-dependent transplant MXT mammary tumor bearing mice at 12.2 mg (control=197+/-130); type: functional
[22] = test system: MCF7; assay: Effect on Estrogen receptor positive MCF-7 human breast cancer cell proliferation at 1x10E-6M (control = 24.4+/-3.8); type: functional; summary of the method: as §3
[23] = molecular target: T1, Estrogen receptor (Mus musculus); assay: Anti-uterotrophic effect in hormone-dependent transplant MXT bearing mice as relative uterine weight in treated and control mice at 12.5 mg (control=100+/-24); type: functional
[24] = species on record: Mus musculus; assay: Anti-tumor activity in hormone-dependent transplant MXT mammary tumor bearing mice at 12.5 mg (control=197+/-130); type: functional
[25] = test system: MCF7; assay: Effect on [3H]thymidine incorporation into estrogen receptor positive MCF-7 human breast cancer cells at 1*10^-6 M (control = 10.2+/-1.4); type: functional; summary of the method: as §5
[26] = test system: MCF7; assay: Effect on [3H]thymidine incorporation into estrogen receptor positive MCF-7 human breast cancer cells at 5*10e-6 M (control = 10.2+/-1.4); type: functional; summary of the method: as §2
[27] = species on record: Mus musculus; assay: Relative tumor weight in treated compared to control mice bearing hormone-dependent transplanted MXT mammary tumors at 12.5 mg
[28] = molecular target: T1, Estrogen receptor (Mus musculus); assay: Uterotrophic effect in mice as relative uterine weight(mg) at 150 ug (control = […]+/-1.7); type: functional, tissue-based
[29] = test system: MCF7; assay: Effect on Estrogen receptor positive MCF-7 human breast cancer cell proliferation at 5x10E-6M (control = 24.4+/-3.8); type: functional; summary of the method: as §3
[30] = molecular target: T1, Estrogen receptor (Mus musculus); assay: Uterotrophic effect in mice as relative uterine weight(mg) at 15 ug (control = […]+/-1.7); type: functional, tissue-based
[31] = molecular target: T1, Estrogen receptor (Mus musculus); assay: Anti-uterotrophic effect in hormone-dependent transplant MXT bearing mice as relative uterine weight in treated and control mice at 6.2 mg (control=100+/-30); type: functional
[32] = test system: MCF7; assay: Effect on Estrogen receptor positive MCF-7 human breast cancer cell proliferation at 5x10E-6M (control = 22.3+/-3.3); type: functional; summary of the method: as §3
[33] = test system: MCF7; assay: Effect on [3H]thymidine incorporation into estrogen receptor positive MCF-7 human breast cancer cells at 5x10E-6M (control = 7.7+/-0.8); type: functional; summary of the method: as §2
[34] = molecular target: T1, Estrogen receptor (Mus musculus); assay: Anti-uterotrophic effect in hormone-dependent transplant MXT bearing mice as relative uterine weight in treated and control mice at 12.4 mg (control=100+/-30); type: functional
[35] = molecular target: T1, Estrogen receptor (Mus musculus); assay: Uterotrophic effect in mice as relative uterine weight(mg) at 150 ug (control = 12.4+/-3.7); type: functional, tissue-based; summary of the method: as §1
[36] = species on record: Mus musculus; assay: Relative tumor weight in treated compared to control mice bearing hormone-dependent transplanted MXT mammary tumors at 12.4 mg; type: functional
[37] = species on record: Mus musculus; assay: Anti-tumor activity in hormone-dependent transplant MXT mammary tumor bearing mice at 12.4 mg (control=534+/-652); type: functional
[38] = test system: MCF7; assay: Effect on Estrogen receptor positive MCF-7 human breast cancer cell proliferation at 1x10E-6M (control = 22.3+/-3.3); type: functional; summary of the method: as §3
[39] = species on record: Mus musculus; assay: Anti-tumor activity in hormone-dependent transplant MXT mammary tumor bearing mice at 6.2 mg (control=534+/-652); type: functional
[40] = species on record: Mus musculus; assay: Relative tumor weight in treated compared to control mice bearing hormone-dependent transplanted MXT mammary tumors at 6.2 mg; type: functional
[41] = molecular target: T1, Estrogen receptor (Mus musculus); assay: Uterotrophic effect in mice as relative uterine weight(mg) at 15 ug (control = 12.4+/-3.7); type: functional, tissue-based; summary of the method: as §1
[42] = test system: MCF7; assay: Effect on [3H]thymidine incorporation into estrogen receptor positive MCF-7 human breast cancer cells at 1x10E-6M (control = 7.7+/-0.8); type: functional; summary of the method: as §5

T1 sequence (O08537 whole entry, looked up): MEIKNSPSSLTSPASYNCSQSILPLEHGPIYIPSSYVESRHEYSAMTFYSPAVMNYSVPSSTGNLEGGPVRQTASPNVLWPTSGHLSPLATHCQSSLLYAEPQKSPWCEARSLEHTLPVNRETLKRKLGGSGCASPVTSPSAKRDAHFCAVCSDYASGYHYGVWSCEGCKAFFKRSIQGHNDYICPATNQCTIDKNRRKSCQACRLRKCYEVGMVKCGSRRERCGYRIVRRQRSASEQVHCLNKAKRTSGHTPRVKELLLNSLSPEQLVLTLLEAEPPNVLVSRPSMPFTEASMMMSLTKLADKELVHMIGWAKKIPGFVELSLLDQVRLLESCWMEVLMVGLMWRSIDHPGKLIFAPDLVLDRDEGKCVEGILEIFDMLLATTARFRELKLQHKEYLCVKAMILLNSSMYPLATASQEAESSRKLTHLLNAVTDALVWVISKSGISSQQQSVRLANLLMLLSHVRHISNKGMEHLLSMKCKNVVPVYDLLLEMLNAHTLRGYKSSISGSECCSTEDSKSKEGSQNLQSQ
T1 sequence (P19785 whole entry, looked up): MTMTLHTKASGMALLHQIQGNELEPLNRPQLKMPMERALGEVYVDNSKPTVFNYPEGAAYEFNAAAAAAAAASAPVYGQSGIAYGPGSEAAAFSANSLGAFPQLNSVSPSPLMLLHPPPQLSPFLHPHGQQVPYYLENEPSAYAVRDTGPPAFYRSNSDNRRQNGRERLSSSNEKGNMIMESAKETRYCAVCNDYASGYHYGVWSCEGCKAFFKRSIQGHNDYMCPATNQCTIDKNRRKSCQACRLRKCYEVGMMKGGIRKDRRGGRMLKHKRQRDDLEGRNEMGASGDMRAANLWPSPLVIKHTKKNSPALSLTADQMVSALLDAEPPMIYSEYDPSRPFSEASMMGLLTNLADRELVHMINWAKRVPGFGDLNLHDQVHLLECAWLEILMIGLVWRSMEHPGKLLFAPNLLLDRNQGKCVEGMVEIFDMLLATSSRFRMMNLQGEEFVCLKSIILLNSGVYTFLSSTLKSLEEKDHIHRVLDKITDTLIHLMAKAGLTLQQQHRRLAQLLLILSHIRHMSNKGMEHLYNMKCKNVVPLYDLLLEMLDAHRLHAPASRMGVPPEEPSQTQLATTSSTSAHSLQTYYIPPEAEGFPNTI

SMILES: Oc1ccc(-c2cc3cc(O)ccc3n2CCCCCCNCc2ccccn2)cc1
- Relative uterus weight [1]: 13.6 mg
- Activity [2]: 9600
- Cell no/dish [3]: 195000
- T/C [4]: 53%
- inhibition [5]: 18%
- Cell no/dish [6]: 334000
- Relative uterus weight [7]: 22.1 mg
- T/C [8]: 41%
- T/C [9]: 47%
- Cell no/dish [10]: 335000
- Activity [11]: 20000
- T/C [12]: 54%
- inhibition [13]: 5%
- [3H] thymidinecpm/dish [14]: 22800
- Relative uterus weight [15]: 46.1 mg
- T/C [16]: 31%
- T/C [17]: 78%
- Relative uterus weight [18]: 40.6 mg
- T/C [19]: 80%
- T/C [20]: 20%
- Tumor weight [21]: 158 mg

SMILES: Cc1c(-c2ccc(O)cc2)n(CCCCCCNC(C)c2ccccn2)c2ccc(O)cc12 (configuration not stated)
- Cell no/dish [22]: 126000
- T/C [23]: 96%
- Tumor weight [24]: 148 mg
- T/C [4]: 52%
- inhibition [5]: 39%
- T/C [8]: 46%
- Activity [25]: 4600
- Activity [26]: 1200
- T/C [27]: 75%
- inhibition [13]: 77%
- Relative uterus weight [28]: 20.2 mg
- Cell no/dish [29]: 95000
- Relative uterus weight [15]: 22.4 mg
- T/C [16]: 39%
- Relative uterus weight [18]: 34.2 mg
- T/C [20]: 12%
- Relative uterus weight [30]: 14.6 mg

SMILES: Cc1c(-c2ccc(O)cc2)n(CCCCCCNCc2ccccn2)c2ccc(O)cc12
- T/C [31]: 119%
- Cell no/dish [32]: 52000
- T/C [4]: 48%
- Activity [33]: 400
- T/C [34]: 137%
- T/C [8]: 13%
- Relative uterus weight [35]: 24.9 mg
- T/C [36]: 31%
- inhibition [13]: 31%
- Tumor weight [37]: 169 mg
- Cell no/dish [38]: 106000
- Tumor weight [39]: 378 mg
- Relative uterus weight [15]: 36.9 mg
- T/C [40]: 71%
- T/C [16]: 23%
- Relative uterus weight [41]: 27.9 mg
- Relative uterus weight [18]: 46.6 mg
- T/C [20]: 5%
- Activity [42]: 1000
